Shown are actives, neighbours in structure and some others; about 5.4% of the full set was active somewhere.
T cruzi repl = blocks replication of Trypanosoma cruzi | actives 1.4% (n = 300,000) | inhibition, % (concentration not given with the values) | T. cruzi beta-gal in NIH3T3, luminescence, 90 h;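 active = mean inhibition across valid replicates above about 55%, limit read from the data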;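 also: signal also drops with host cell toxicity which is not excluded here; 0% = plate median of DMSO wells and 100% = zero luminescence signal; higher percent means less beta-gal luminescence so fewer parasites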
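compound dosing = single 50 nL compound addition per well in DMSO | material = NIH/3T3 host cells with β-galactosidase reporter T. cruzi | input = 5,000 host fibroblasts per well | timing = ≥90 h infection period, 3 h prior cell attachment | read-out basis = percent inhibition of parasite-derived β-gal signal | detection = GalScreen β-gal luminescence, detergent lysis, 60 min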
Mdm2-MdmX inh = human Mdm2/MdmX binding inhibition; O15151+Q00987; actives 3% (n = 330,000); AID 485346; SaOS-2 split-luciferase Mdm2/MdmX complementation, luminescence; inhibition, % at 8 µM;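 active = inhibition of at least 50% at 8 µM in the primary screen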
Target sequence (O15151 whole entry, looked up): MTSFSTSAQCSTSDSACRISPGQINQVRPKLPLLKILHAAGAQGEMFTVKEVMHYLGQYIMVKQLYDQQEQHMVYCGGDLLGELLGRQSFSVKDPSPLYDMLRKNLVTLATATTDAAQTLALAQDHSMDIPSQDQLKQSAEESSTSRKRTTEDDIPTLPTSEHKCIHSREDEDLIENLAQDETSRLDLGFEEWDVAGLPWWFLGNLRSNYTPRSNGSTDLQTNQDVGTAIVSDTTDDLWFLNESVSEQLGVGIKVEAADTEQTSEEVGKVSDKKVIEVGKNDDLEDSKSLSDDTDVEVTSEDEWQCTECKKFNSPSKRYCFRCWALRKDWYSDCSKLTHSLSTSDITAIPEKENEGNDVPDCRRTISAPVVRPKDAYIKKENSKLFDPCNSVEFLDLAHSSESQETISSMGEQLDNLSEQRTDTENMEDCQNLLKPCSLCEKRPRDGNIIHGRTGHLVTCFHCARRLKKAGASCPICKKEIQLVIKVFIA
Target sequence (Q00987 whole entry, looked up): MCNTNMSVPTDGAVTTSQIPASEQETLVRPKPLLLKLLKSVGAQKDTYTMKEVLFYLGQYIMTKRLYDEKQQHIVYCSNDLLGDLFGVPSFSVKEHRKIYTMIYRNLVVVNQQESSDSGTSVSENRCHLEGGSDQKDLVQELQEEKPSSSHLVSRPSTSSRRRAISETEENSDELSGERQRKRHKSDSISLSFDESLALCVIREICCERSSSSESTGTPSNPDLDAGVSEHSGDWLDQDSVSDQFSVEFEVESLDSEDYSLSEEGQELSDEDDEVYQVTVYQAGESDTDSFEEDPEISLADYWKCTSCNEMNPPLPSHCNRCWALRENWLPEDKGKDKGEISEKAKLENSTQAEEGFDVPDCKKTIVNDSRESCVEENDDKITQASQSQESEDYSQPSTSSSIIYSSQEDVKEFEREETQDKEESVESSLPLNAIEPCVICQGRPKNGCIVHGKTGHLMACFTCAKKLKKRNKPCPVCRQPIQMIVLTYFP
CSC inhib = cancer stem cell inhibition. cancer stem cell-like cells viability, luminescence. inhibition, % at 7.5 µM. actives 1.1% (n = 300,000). AID 2717; in the data active = inhibition above about 75%; tested in HMLE shEcad cells
SKKanGAS inh = SKKanGAS growth inhibition; AID 1662; S. pyogenes SKKanGAS, kanamycin growth, BacTiter-Glo, 6 h; inhibition, % at 7.5 µM; actives 1.3% (n = 300,000);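 active = mean replicate score, as percent of positive control median, at least 50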;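 also: strain carries kanamycin resistance gene driven by streptokinase promoter and grows in 40 µg/ml kanamycin; loss of luminescence reflects streptokinase promoter inhibition or plain growth inhibition; 0% = median of DMSO wells and 100% = positive control at its reference dose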
aSyn UTR inh = MLPCN primary screen, SNCA 5' untranslated region; alpha-synuclein 5'UTR reporter, inhibitor activity; actives 0.82% (n = 300,000); inhibition, % (tested at 7.5 µM); AID 1813; in the data active = inhibition above about 60%;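 also: H4 neuroglioblastoma cells stably carrying SNCA 5'UTR luciferase fusion; 0% = DMSO wells and 100% = positive control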
Mdm2-MdmX conf = confirmation of human Mdm2/MdmX interaction inhibitors. shares compounds with Mdm2-MdmX inh. Mdm2-MdmX binding, luminescent assay. inhibition, % at 8 µM. actives 55% (n = 10,000). AID 489028; in the data active = inhibition above about 40%
Full FLuc ctr = counter-screen for Mdm2/MdmX inhibitors: full-length luciferase; shares compounds with Mdm2-MdmX inh; SaOS-2 full-length luciferase counterscreen, luminescence; inhibition, % at 8 µM; actives 77% (n = 6,200);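 active = mean inhibition at 8 µM reaching about 37%, which flags the compound as non-specific, limit read from the data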;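 also: p53-null SaOS-2 cells with luciferase driven by a doxycycline-inducible promoter; compound on cells about two nights before reading with doxycycline added after day one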
Numbers without * were called inactive; x = no result shown; ! = a repeat was not active.

SMILES	T cruzi repl	Mdm2-MdmX inh	CSC inhib	SKKanGAS inh	aSyn UTR inh	Mdm2-MdmX conf	Full FLuc ctr
CCc1ccccc1N(CC(=O)N1CCN(c2ccccc2)CC1)S(C)(=O)=O	-4	15	-3	-28	-5	x	x
COC(=O)c1ccc(OCC2c3cc(OC)c(OC)cc3CCN2C(=O)c2ccco2)cc1 (stereo not given)	16	53*	x	18	12	43*	71*
Cc1[nH]c2ccccc2c1CCN(Cc1cccnc1)C(=S)Nc1ccc(F)cc1	41	-17	-2	2	-10	x	x
CC(OC(=O)CC1CCCCC1)C(=O)Nc1ccc(F)cc1 (stereo not given)	-13	-2	-5	1	0	x	x
CC(=O)c1ccc(NS(=O)(=O)c2cccc(C(=O)Nc3ccccc3C(=O)O)c2)cc1	-3	18	-12	4	-13	x	x
N#Cc1sc2nccc(Nc3ccccc3)c2c1N	0	92*	-9	-2	15	78*	49*
O=c1c2ccccc2n(Cc2ccc(Cl)cc2)c(=O)n1Cc1ccco1	3	25	-8	13	46	x	x
CCOc1ccc2nc(N/C(N)=N/C(=S)Nc3cccc(C)c3)nc(C)c2c1	48	8	8	21	22	x	x
N=c1c2c(-c3ccccc3)c(-c3ccccc3)n(Cc3ccco3)c2ncn1CCO	34	82*	37	-5	-14	61*	57*
O=C(CSc1nc(-c2ccco2)cc(C(F)(F)F)n1)NCCc1ccccc1	22	73*	0	6	49	68*	21
CCCc1nnc(NC(=O)CS(=O)(=O)c2ccc(C)cc2)s1	-30	7	7	-5	19	x	x
CCCCCCc1cc2cc(C(=O)NCc3ccccc3)c(=N)oc2cc1O	-5	14	27	3	-14	x	x
O=C1N=C(N2CCCC2)S/C1=C\C=C\c1ccccc1	4	59*	2	4	-24	64*	152*
COc1cc(C(C(=O)NCc2ccccc2)N(C(=O)c2snc(C(N)=O)c2N)C2CCCC2)cc(OC)c1OC (stereo not given)	8	13	-8	0	20	x	x
Cc1ccc(S(=O)(=O)c2nc(S(C)(=O)=O)sc2N2CCC(C)CC2)cc1	-6	53*	-9	30	16	7	x
O=C(Nc1cc([N+](=O)[O-])ccc1Cl)c1ccc2c(c1)OCO2	2	74*	-2	11	-32	16	x
CC1CCN(CC(=O)n2c3c(c4ccccc42)CCCC3)CC1	11	10	x	-4	-15	x	x
O=C(Nc1ccc(S(=O)(=O)N2CCCCCC2)cc1)c1[nH]ncc1[N+](=O)[O-]	-9	52*	52	5	86*	36	x
Cc1cc(C(=O)N2CCCC(N3CCN(c4cccc(Cl)c4)CC3)C2)n(C)n1 (stereo not given)	5	9	25	14	1	x	x
N#Cc1cccc(NC(=S)Nc2ccccc2)c1	15	-1	-14	2	-47	x	x
O=C(C[C@@H]1C/C=C\C[C@@H](Cc2ccc(F)cc2)C(=O)OC[C@@H](Cc2ccccc2)NC1=O)N[C@H](CO)Cc1ccccc1	x	80*	7	x	x	66*	41*
CC1c2c([nH]c3ccccc23)CCC1C(=O)O (stereo not given)	-24	19	-13	-12	5	x	x
O=C(Cc1c(F)cccc1Cl)OCC(=O)N1CCN(c2ccccc2)CC1	x	-21	-3	x	x	x	x
COCCn1c(C)cc(C2=NNC(=Nc3ccc(OC)cc3)SC2)c1C	28	1	-3	2	-16	x	x
COc1cccc(C(=O)Oc2cc3c4c(c2)C(C)=CC(C)(C)N4C(=O)C3=O)c1	-35	67*	7	18	-6	50*	45*
SMILES	T cruzi repl	Mdm2-MdmX inh	CSC inhib	SKKanGAS inh	aSyn UTR inh	Mdm2-MdmX conf	Full FLuc ctr
CN(C)C1=NCCN1CC1CCCCC1	x	13	3	x	x	x	x
Oc1ccc(Nc2nc(-c3ccccc3O)nc3ccccc23)cc1	-11	54*	83*	20	-35	24	x
Cc1cc(NC(=O)C(C)SCC(=O)N(Cc2ccccc2)c2ccccc2)no1 (stereo not given)	-4	67*	16	-2	12	45*	110*
COc1ccc(OC)c(C2C3=C(COC3=O)Nc3cc4c(cc32)OCO4)c1 (stereo not given)	0	55*	x	5	89*	68*	125*
CC(C)(C)c1nnc(N/N=C/c2ccccc2O)n(N)c1=O	45	59*	x	24	110*	82*	22
Cc1ccc(N2CCN(C(=O)C3CCCN(c4ncnc5c4nc4n5CCCCC4)C3)CC2)c(C)c1 (stereo not given)	-6	72*	32	-7	10	39	56*
